Assay results of several laboratories.
Lines come from different studies, so protocols differ.

assay | test system | conditions | quantity | value | SMILES
metabolic stability | mouse, liver microsomes |  | microsomal CLint | < 7 µL/min/mg | CC1(C)NC(=O)N(c2ccc(F)c(S(C)(=O)=O)c2)C1=O
metabolic stability | mouse, liver microsomes |  | scaled CLint | 75.6 mL/min/kg | CC(C)n1ncc2c(C(=O)NC(C)(C)CN)cc(C3CC3)nc21
 | male Sprague-Dawley rat, plasma | oral, 10 mg/kg, single dose | Vd/F | 37 L/kg | C[C@H]1Oc2cc(cnc2N)-c2c(nn(C)c2C#N)CN(C)C(=O)c2ccc(F)cc21
metabolic stability | mouse, liver microsomes | 1 µM, pH 7.4 | microsomal CLint | 6.76 µL/min/mg | O=c1c2ccc(OCc3ccc(C(F)(F)F)cc3)cc2[nH]c2cc(Cl)cc(F)c12
metabolic stability | mouse, liver microsomes |  | microsomal CLint | < 7 µL/min/mg | O=C1NC(CF)(CF)C(=O)N1c1ccc(F)c(C(F)(F)F)c1
metabolic stability | mouse, liver microsomes | 1 µM, pH 7.4 | microsomal CLint | 51.9 µL/min/mg | CCCN(CCC)CCOc1ccc2c(=O)c3c([nH]c2c1)CCCC3
 | rat, plasma | intravenous, 2 mg/kg | Vd | 3 L/kg | CNS(=O)(=O)c1ccc(Nc2ncc(C(F)(F)F)c(N3CCC(C)(O)CC3)n2)c(C)c1
metabolic stability | mouse, liver microsomes | 1 µM, pH 7.4 | microsomal CLint | 40.4 µL/min/mg | CN(C)CCOc1ccc2c(=O)c3c([nH]c2c1)CCCC3
metabolic stability | mouse, liver microsomes |  | scaled CLint | 195 mL/min/kg | CC(C)c1cc(C(=O)NCCN2CCCC2)c2cnn(C(C)C)c2n1
 | rat, plasma | intravenous, 2 mg/kg | Vd | 18 L/kg | Cc1cc(S(=O)(=O)NC2CC(N3CCN(CC4CCN(c5ccc6c(c5F)n(C)c(=O)n6C5CCC(=O)NC5=O)CC4)CC3)C2)ccc1Nc1ncc(C(F)(F)F)c(N2CCCC(C)(O)C2)n1 (centres unmarked)
metabolic stability | mouse, liver microsomes |  | scaled CLint | < 38 mL/min/kg | CC(C)c1cc(C(=O)NCCN)c2cnn(C(C)C)c2n1
metabolic stability | mouse, liver microsomes | 1 µM, pH 7.4 | microsomal CLint | 36.2 µL/min/mg | CCCCN(CCCC)CCCOc1ccc2c(=O)c3c([nH]c2c1)CCCC3
metabolic stability | mouse, liver microsomes |  | scaled CLint | 120 mL/min/kg | CC(C)n1ncc2c(C(=O)NCC(C)(C)N(C)C)cc(C3CC3)nc21
 | rat, plasma | intravenous, 2 mg/kg | Vd | 4 L/kg | CNS(=O)(=O)c1ccc(Nc2ncc3cc(Cl)c(=O)n(C4CCCC4)c3n2)c(C)c1
